Laboratory results reported in ChEMBL document CHEMBL1123650, “In vivo characterization of hydroxamic acid inhibitors of 5-lipoxygenase” (J Med Chem, 1987).
Active and inactive are the calls of the source. The rule behind the calls is not given here.

Legend:
Rattus norvegicus [1] = assay: Plasma concentration was evaluated for corresponding carboxylic acid metabolite at 100 mg/kg dose peroral administration in rats after 20 min; format: functional, organism-based; parameters: dose 100 mg/kg
In short: (§1)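 Rats dosed by oral gavage, 100 mg/kg suspended in 0.2% methylcellulose (4 mL/kg). Blood taken from lateral tail vein, plasma separated. Proteins precipitated with 2 volumes methanol before reversed-phase HPLC, or plasma acidified and ether-extracted for normal-phase HPLC. Parent hydroxamate and carboxylic acid metabolite measured. Average of four determinations with range.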

Rattus norvegicus [2] = assay: Plasma concentration was evaluated for corresponding carboxylic acid metabolite at 100 mg/kg dose peroral administration in rats after 60 min; format: functional, organism-based; parameters: dose 100 mg/kg; in short: as §1
Rattus norvegicus [3] = assay: Plasma concentration was evaluated for corresponding hydroxamic acid metabolite at 100 mg/kg dose peroral administration in rats after 20 min; format: functional, organism-based; parameters: dose 100 mg/kg; in short: as §1
Rattus norvegicus [4] = assay: Plasma concentration was evaluated for corresponding hydroxamic acid metabolite at 100 mg/kg dose peroral administration in rats after 60 min; format: functional, organism-based; parameters: dose 100 mg/kg; in short: as §1
[5] = target: T1, Polyunsaturated fatty acid 5-lipoxygenase (Rattus norvegicus, UniProt P12527); assay: In vitro inhibitory activity against 5-lipoxygenase in rat RBL-1 cells; format: cell-based
T1 sequence (P12527 whole entry): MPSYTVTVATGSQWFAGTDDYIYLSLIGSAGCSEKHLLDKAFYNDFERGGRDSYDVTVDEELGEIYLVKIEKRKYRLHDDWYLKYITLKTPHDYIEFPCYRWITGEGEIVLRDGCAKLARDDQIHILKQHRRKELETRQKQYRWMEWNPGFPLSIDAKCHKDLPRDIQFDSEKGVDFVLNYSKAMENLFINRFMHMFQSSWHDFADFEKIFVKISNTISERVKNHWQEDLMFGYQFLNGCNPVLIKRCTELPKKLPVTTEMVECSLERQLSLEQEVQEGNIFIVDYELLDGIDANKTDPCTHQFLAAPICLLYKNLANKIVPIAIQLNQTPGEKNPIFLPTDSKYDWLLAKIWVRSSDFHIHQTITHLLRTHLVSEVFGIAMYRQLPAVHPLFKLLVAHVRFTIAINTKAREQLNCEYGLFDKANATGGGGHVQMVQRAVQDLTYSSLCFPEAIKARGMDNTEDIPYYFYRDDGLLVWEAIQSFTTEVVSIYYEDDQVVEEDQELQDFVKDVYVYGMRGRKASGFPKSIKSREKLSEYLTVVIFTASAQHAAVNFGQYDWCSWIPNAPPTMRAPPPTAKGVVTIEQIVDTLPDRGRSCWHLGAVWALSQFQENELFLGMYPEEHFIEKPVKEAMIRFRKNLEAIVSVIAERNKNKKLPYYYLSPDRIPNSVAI
In short: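 RBL-1 cell homogenate, 20000g supernatant (from 6 × 10^4 cells) in 200-μL incubations with 2% DMSO vehicle and varied inhibitor concentrations. Reaction started with radiolabeled arachidonic acid, stopped by acidification and ether extraction. Products separated from substrate by TLC and counted by scintillation. Triplicate incubations, compared against mean of vehicle controls (n = 8). IC50 with 95% confidence limits from linear regression of % inhibition vs log concentration.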

Rattus norvegicus [6] = assay: Inhibition of leukotriene biosynthesis was determined in vivo with the rat peritoneal anaphylaxis model administered perorally at 100 mg/kg; not significant; format: functional, organism-based; parameters: dose 100 mg/kg
In short: (§2)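 Fasted male Sprague-Dawley rats sensitized ip with rabbit anti-BSA in PBS pH 7.1, then challenged ip 3 h later with BSA (4 mg) in PBS containing 30 mM L-cysteine. Compound in 0.2% methylcellulose given by gavage 1 h before challenge; 6–8 rats per group. Peritoneal fluid collected 15 min after challenge, LTC4 measured by RIA. % inhibition vs control mean, ± SEM; significance at […].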

Rattus norvegicus [7] = assay: Inhibition of leukotriene biosynthesis was determined in vivo with the rat peritoneal anaphylaxis model administered perorally at 100 mg/kg *p > 0.05; format: functional; settings: route oral; in short: as §2
Rattus norvegicus [8] = assay: Inhibition of leukotriene biosynthesis was determined in vivo with the rat peritoneal anaphylaxis model administered perorally at 100 mg/kg; format: functional; settings: route oral; in short: as §2

| IC50 [5] | SMILES | Concentration (Rattus norvegicus [1]) | Concentration (Rattus norvegicus [2]) | Concentration (Rattus norvegicus [3]) | Concentration (Rattus norvegicus [4]) | inhibition (Rattus norvegicus [6]) | inhibition in vivo at 100 mg/kg (Rattus norvegicus [7]) | inhibition in vivo at 100 mg/kg (Rattus norvegicus [8]) |
| --- | --- | --- | --- | --- | --- | --- | --- | --- |
|  | CC(C)Cc1ccc(CCC(=O)N(C)O)cc1 | 349 µM | 80 µM | < 10 µM | < 10 µM |  |  |  |
|  | CC(C)Cc1ccc(/C=C/C(=O)N(C)O)cc1 | 1.9 µM | 4.5 µM | < 4 µM | < 4 µM |  |  |  |
| 22 nM | Cc1cc(C)c(-c2ccc(/C=C/C(=O)N(C)O)cc2)c(C)c1 |  |  |  |  | inactive |  |  |
|  | CC(C)Cc1ccc(C(C(=O)N(C)O)C(C)C)cc1 (stereo not drawn) | 3.7 µM | 7.5 µM | 5 µM | 7.9 µM |  |  |  |
|  | CC(C)Cc1ccc(C(C)(C)C(=O)N(C)O)cc1 | 9.3 µM | < 1 µM | 5.8 µM | < 1 µM |  |  |  |
|  | CN(O)C(=O)/C=C/c1ccc2ccccc2c1 |  |  |  |  |  | 66% |  |
| 980 nM | CC(C)Cc1ccc(C(C)C(=O)N(C)O)cc1 (stereo not drawn) | 41 µM | 36 µM | 32 µM | 14 µM |  |  | 65% |
| 730 nM | CCCCOc1ccc(C(C)C(=O)N(C)O)cc1 (stereo not drawn) | 40 µM | 50 µM | 38 µM | 13 µM |  |  | 62% |
|  | CC(C)Cc1ccc(C(=O)N(C)O)cc1 | 432 µM | 404 µM | < 5 µM | < 5 µM |  |  |  |
| 4840 nM | CC(C)Cc1ccc(C(C)C(=O)NO)cc1 (stereo not drawn) [IBUPROXAM] | 114 µM | 146 µM | 49 µM | 27 µM | inactive |  |  |
| 3700 nM | CC(C)Oc1ccc(C(C)C(=O)N(C)O)cc1 (stereo not drawn) |  |  |  | 38 µM |  |  | 67% |
| 410 nM | COc1ccc2cc(C(C)C(=O)N(C)O)ccc2c1 (stereo not drawn) | 3 µM | 4 µM | 1.7 µM | 1.3 µM |  |  | 52% |
|  | CC(C)Cc1ccc(CC(=O)N(C)O)cc1 | 162 µM | 138 µM | 46 µM | 12 µM |  |  |  |
|  | CC(C)Cc1ccc(C(C)C(=O)N(O)C(C)C)cc1 (stereo not drawn) | < 4 µM | < 4 µM | < 4 µM | < 4 µM |  |  |  |
|  | CN(O)C(=O)c1ccc2ccccc2c1 |  |  |  |  | inactive |  |  |
| 60 nM | Cc1cc(C)c(-c2ccc(C(=O)N(C)O)cc2)c(C)c1 |  |  |  |  |  |  | 41% |
|  | Cc1cc(C)c(-c2ccc(C(=O)NO)cc2)c(C)c1 |  |  |  |  | inactive |  |  |
| 280 nM | CC(C(=O)N(C)O)c1ccc(OCc2ccccc2)cc1 (stereo not drawn) | 16 µM | 51 µM | 8.4 µM | 7.9 µM |  |  | 62% |
